Results on two compounds are retold here after ChEMBL document CHEMBL4308835, “Fluorine-Substituted Pyrrolo[2,3- d]Pyrimidine Analogues with Tumor Targeting via Cellular Uptake by Folate Receptor α and the Proton-Coupled Folate Transporter and Inhibition of de Novo Purine Nucleotide Biosynthesis” (J Med Chem, 2018).

The source made the active and inactive calls. No cut-off for these calls is given here.

Data set [1] relates to IGROV-1. The experiment in a line: Antiproliferative activity against human IGROV1 cells harboring non targeted control shRNA sequence after 96 hrs by Cell-Titer Blue assay. Particulars: IGROV-1, 96 h. Format: functional, cell-based.
Data set [2] addresses T1, Reduced folate transporter (Homo sapiens) (UniProt P41440).
T1 sequence (whole entry): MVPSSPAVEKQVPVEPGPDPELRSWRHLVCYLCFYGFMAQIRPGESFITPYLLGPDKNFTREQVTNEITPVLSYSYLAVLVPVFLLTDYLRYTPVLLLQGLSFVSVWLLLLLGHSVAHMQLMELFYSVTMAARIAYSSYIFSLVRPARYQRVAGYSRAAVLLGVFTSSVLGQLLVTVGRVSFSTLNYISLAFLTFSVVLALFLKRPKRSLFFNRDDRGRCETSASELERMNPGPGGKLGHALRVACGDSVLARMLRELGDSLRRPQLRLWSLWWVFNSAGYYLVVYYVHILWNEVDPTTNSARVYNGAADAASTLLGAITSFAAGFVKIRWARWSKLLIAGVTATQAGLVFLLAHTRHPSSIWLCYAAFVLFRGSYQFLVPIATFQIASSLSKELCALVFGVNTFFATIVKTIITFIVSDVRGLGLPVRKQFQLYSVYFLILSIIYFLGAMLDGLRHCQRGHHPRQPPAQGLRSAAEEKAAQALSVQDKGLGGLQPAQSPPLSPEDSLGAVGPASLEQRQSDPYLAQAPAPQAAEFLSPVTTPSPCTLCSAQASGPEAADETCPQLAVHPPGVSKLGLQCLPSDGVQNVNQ
The experiment in a line: Inhibition of human RFC2 expressed in human HeLa R1-11 cells assessed as reduction in [3H]MTX uptake at pH 7.2 at 10 uM measured over 2 mins relative to control. It is filed as cell-based.

The target in data set [3] is T1, Reduced folate transporter (Homo sapiens). The data set can be described thus: Inhibition of human RFC2 expressed in human HeLa R1-11 cells assessed as reduction in [3H]MTX uptake at pH 7.2 at 1 uM measured over 2 mins relative to control. It is filed as cell-based.
Data set [4] relates to IGROV-1. The data set can be described thus: Antiproliferative activity against FRalpha […] human IGROV1 KD4 cells after 96 hrs by Cell-Titer Blue assay. Format: functional, cell-based. The following applies: IGROV-1, 96 h.
For data set [5], the target named is T2, Proton-coupled folate transporter (Homo sapiens) (UniProt Q96NT5).
T2 sequence (whole entry): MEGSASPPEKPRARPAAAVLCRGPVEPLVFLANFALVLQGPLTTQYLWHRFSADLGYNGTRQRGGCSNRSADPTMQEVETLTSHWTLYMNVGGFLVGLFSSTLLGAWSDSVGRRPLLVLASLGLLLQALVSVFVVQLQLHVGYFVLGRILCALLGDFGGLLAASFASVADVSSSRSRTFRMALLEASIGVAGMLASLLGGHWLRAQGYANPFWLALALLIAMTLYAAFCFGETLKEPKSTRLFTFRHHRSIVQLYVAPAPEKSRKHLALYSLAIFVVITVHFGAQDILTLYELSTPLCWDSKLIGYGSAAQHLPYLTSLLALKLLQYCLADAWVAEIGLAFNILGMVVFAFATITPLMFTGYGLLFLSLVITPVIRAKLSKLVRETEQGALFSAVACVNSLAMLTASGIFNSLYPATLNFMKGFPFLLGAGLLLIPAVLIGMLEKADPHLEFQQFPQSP
The experiment in a line: Inhibition of human PCFT expressed in Chinese hamster R2/PCFT4 cells assessed as reduction in [3H]MTX uptake at pH 5.5 at 1 uM measured over 2 mins relative to control. Format: cell-based.

The subject of data set [6] is IGROV-1. The data set can be described thus: Antiproliferative activity against human IGROV1 cells at 1 to 1000 nM in presence of 60 uM adenosine after 96 hrs by Cell-Titer Blue assay. It is filed as functional, cell-based. Summed up: (§1)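 IGROV1 cells, 2000/well, in folate-free RPMI 1640 with 10% dialyzed FBS, L-glutamine, 25 nM LCV. A range of drug concentrations was given with thymidine (10 μM), adenosine (60 μM) or AICA (320 μM) added. After 96 h, proliferation was measured by Cell-Titer Blue fluorescence. At least triplicate experiments.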

The test system of data set [7] is IGROV-1. The data set can be described thus: Anticlonogenic activity against human IGROV1 cells incubated for 24 hrs followed by compound wash out and measured after 10 days by methylene blue staining-based assay. It is filed as functional, cell-based. Summed up: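 IGROV1 cells plated in folate-free RPMI 1640 (pH 7.2), 10% dialyzed FBS, 25 nM LCV. After 24 h adherence, exposed to drug (0–20 μM) for 24 h at pH 6.8 (25 mM PIPES/25 mM HEPES). Washed, then grown drug-free at pH 7.2 (100 mM HEPES) with 25 nM LCV for up to 10 days at 37 °C. Colonies stained with methylene blue and counted electronically. Values normalized to vehicle controls. Triplicate experiments.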

Data set [8] has as its system IGROV-1. The experiment in a line: Antiproliferative activity against human IGROV1 cells at 1 to 1000 nM in presence of 320 uM AICA after 96 hrs by Cell-Titer Blue assay. Format: functional, cell-based. Summed up: as §1
Data set [9] relates to IGROV-1. The experiment in a line: Antiproliferative activity against wild type human IGROV1 cells after 96 hrs by Cell-Titer Blue assay. Format: functional, cell-based. Particulars: IGROV-1, 96 h.
The test system of data set [10] is IGROV-1. The data set can be described thus: Antiproliferative activity against human IGROV1 cells at 1 to 1000 nM in presence of 10 uM thymidine after 96 hrs by Cell-Titer Blue assay. Format: functional, cell-based. Summed up: as §1
Data set [11] is described as follows: Toxicity in NCR SCID mouse xenografted with human IGROV1 cells assessed as weight loss median nadir at 95 mg/kg, iv treated once daily for 4 days per week for 4 weeks starting from 3 days post implantation and measured after conclusion of therapy. Format: organism-based. The following applies: in vivo. Summed up: (§2)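 Female ICR SCID mice, 10 weeks old, kept on a folate-deficient diet for 14 days before bilateral subcutaneous IGROV1 implants; a control cohort was fed folate-replete chow. Randomized at 5 mice/group. […] Tumors measured twice weekly; body weights recorded daily.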
A general note: Xenograft models place foreign cells or tissue in a host animal.

Data set [12] addresses T2, Proton-coupled folate transporter (Homo sapiens). The experiment in a line: Inhibition of human PCFT expressed in Chinese hamster R2/PCFT4 cells assessed as reduction in [3H]MTX uptake at pH 5.5 at 10 uM measured over 2 mins relative to control. It is filed as cell-based.
The nature of data set [13]: Toxicity in NCR SCID mouse xenografted with human IGROV1 cells assessed as weight loss median nadir at 95 mg/kg, iv treated once daily for 4 days per week for 4 weeks starting from 3 days post implantation and measured at day 18 post last dose relative to control. Format: organism-based. Particulars: in vivo.
Data set [14] deals with T2, Proton-coupled folate transporter (Homo sapiens). The data set can be described thus: Inhibition of human PCFT expressed in Chinese hamster R2/PCFT4 cells assessed as reduction in [3H]MTX uptake at pH 5.5 at 1 to 10 uM measured over 2 mins. Format: cell-based.
The subject of data set [15] is IGROV-1. The data set can be described thus: Antiproliferative activity against FRalpha […] human IGROV1 KD10 cells after 96 hrs by Cell-Titer Blue assay. It is filed as functional, cell-based. The following applies: IGROV-1, 96 h.
Data set [16] addresses T3, Proton-coupled folate transporter (Homo sapiens, UniProt Q96NT5).
T3 sequence (Q96NT5 whole entry): T2 sequence (whole entry)
The data set can be described thus: Inhibition of human PCFT expressed in Chinese hamster R2/PCFT4 cells assessed as reduction in [3H]MTX uptake at pH 5.5 measured over 2 mins by Dixon plot analysis. Format: cell-based. Summed up:
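Competitor concentrations ranged from 0.05 to 0.5 μM. Ki was obtained by Dixon plot. Mean ± SE of four independent experiments.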

Data set [17] is described as follows: Toxicity in NCR SCID mouse xenografted with human IGROV1 cells assessed as weight loss median nadir at 95 mg/kg, iv treated once daily for 4 days per week for 4 weeks starting from 3 days post implantation and measured at day 14 post last dose relative to control. Format: organism-based. The following applies: in vivo.
The next data set deals with A2780. The data set can be described thus: Antiproliferative activity against human A2780 cells after 96 hrs by Cell-Titer Blue assay. Format: functional, cell-based. The following applies: A2780, 96 h.
Data set [18] in a line: Antiproliferative activity in Chinese hamster R2 cells deficient in RFC, PCFT, and FRalpha assessed as reduction in cell growth after 96 hrs by Cell-Titer Blue assay. The following applies: Cricetulus griseus, R2, 96 h. It is filed as cell-based.
Data set [19] deals with Folate receptor alpha (Homo sapiens) (UniProt P15328). The data set can be described thus: Displacement of [3H]folic acid from human FRalpha expressed in Chinese hamster RT16 cells at 10 to 1000 nM after 15 mins. Format: cell-based. Summed up:
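RT16 (FRα) or D4 (FRβ) CHO cells at ~80% confluence were washed with PBS at 4 °C, then with pH 3.5 acetate buffer to strip bound folate, then HEPES-buffered saline pH 7.4. Cells were incubated with 50 nM [³H]folic acid plus competitor (10–1000 nM) for 15 min at 4 °C, washed, and solubilized in NaOH. Bound radioactivity was normalized to protein.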
On the technique in general: In a radioligand displacement assay an active substance lowers the binding of a labelled ligand.

In data set [20] the test system is IGROV-1. The data set can be described thus: Antitumor activity against human IGROV1 cells xenografted in NCR SCID mouse assessed as time for tumor growth delay at 95 mg/kg, iv treated once daily for 4 days per week for 4 weeks starting from 3 days post implantation. Format: functional. The following applies: in the assay text read “32 mg/kg” for “95 mg/kg”. Summed up:
as §2

Data set [21] can be described thus: Toxicity in NCR SCID mouse xenografted with human IGROV1 cells at 32 mg/kg, iv treated once daily for 4 days per week for 3 weeks starting from 3 days post implantation. Format: organism-based. The following applies: in vivo. Summed up: (§3)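 Female ICR SCID mice on a folate-deficient diet for 14 days before bilateral subcutaneous IGROV1 implants. Randomized at 5 mice/group. […] Body weights recorded daily; tumors measured twice weekly.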

Data set [22] has as its system IGROV-1. The experiment in a line: Antitumor activity against human IGROV1 cells xenografted in NCR SCID mouse assessed as median tumor burden at 32 mg/kg, iv treated once daily for 4 days per week for 3 weeks starting from 3 days post implantation and measured at day 60 post last dose (reference value: 108 mg). Format: functional. Summed up: (§4)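 Female ICR SCID mice (10 weeks, ~20 g) kept on folate-deficient diet ad libitum for 14 d before bilateral subcutaneous IGROV1 implantation; a control cohort was fed standard folate-replete chow. 5 mice/group, nonselectively randomized. […] Tumors measured twice weekly, body weights daily. T/C from median tumor burdens.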

Data set [23] in a line: Toxicity in NCR SCID mouse xenografted with human IGROV1 cells assessed as weight loss median nadir at 32 mg/kg, iv treated once daily for 4 days per week for 3 weeks starting from 3 days post implantation and measured at day 18 post last dose relative to control. It is filed as organism-based. Particulars: in vivo. Summed up:
as §3

A short description of data set [24]: Toxicity in NCR SCID mouse xenografted with human IGROV1 cells assessed as weight loss median nadir at 32 mg/kg, iv treated once daily for 4 days per week for 3 weeks starting from 3 days post implantation and measured at day 14 post last dose relative to control. Particulars: in vivo. Format: organism-based. Summed up: as §4
Data set [25] is described as follows: Toxicity in NCR SCID mouse xenografted with human IGROV1 cells assessed as weight loss median nadir at 32 mg/kg, iv treated once daily for 4 days per week for 4 weeks starting from 3 days post implantation and measured after conclusion of therapy. Format: organism-based. The following applies: in vivo.

Sequence of Folate receptor alpha (Homo sapiens) (P15328 25-234 limits assumed): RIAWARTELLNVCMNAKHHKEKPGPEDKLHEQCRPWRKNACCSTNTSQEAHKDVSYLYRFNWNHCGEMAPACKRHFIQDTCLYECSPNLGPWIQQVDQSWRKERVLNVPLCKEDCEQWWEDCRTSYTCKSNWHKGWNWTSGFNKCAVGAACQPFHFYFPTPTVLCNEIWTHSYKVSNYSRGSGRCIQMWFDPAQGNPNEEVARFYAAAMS

One may read the IC50 as the midpoint of a concentration-inhibition curve. Broadly, the inhibition is how much of the control response was suppressed. By Ki is commonly meant the equilibrium dissociation constant of an inhibitor or competing ligand from its target. Take `Nc1nc2[nH]c(CCCCc3csc(C(=O)N[C@@H](CCC(=O)O)C(=O)O)c3F)cc2c(=O)[nH]1`: the IC50 in the data set on IGROV-1 [1] is 1.79 nM; with IGROV-1 [4] it was 138 nM; in the data set on IGROV-1 [7] it was 200 nM; in the data set on IGROV-1 [9] it was 1.9 nM; in the data set on IGROV-1 [15], 66.9 nM; in the data set with A2780, 3.11 nM. Further, in [18], the IC50 was more than 1000 nM. In addition, the inhibition result in data set [2] and in data set [3] was “inactive” throughout. Also, the inhibition in data set [5] lay within 60 to 85%; in data set [12] it was 90 to 95%. The outcome in the data set with IGROV-1 [6] and in the data set on IGROV-1 [8] was inactive. Besides, in the data set with IGROV-1 [10], the outcome was Active. Moreover, the Activity entry in data set [11] is reported as “Non-Toxic”; in data set [13] it was 12.1%; in data set [17], 15.7%. For the same compound, the inhibition result in data set [14] and in data set [19] was “Active” each time. Also, the inhibition constant Ki in data set [16] was determined as 250 nM.
Take `Nc1nc2[nH]c(CCCc3ccc(C(=O)N[C@@H](CCC(=O)O)C(=O)O)s3)cc2c(=O)[nH]1`: the Time in the data set with IGROV-1 [20] worked out at 35 days. The Activity entry is listed as “Non-Toxic” in data set [21]; 108 mg with IGROV-1 [22]; 12.1% in [23]; 15.7% in data set [24]; “Non-Toxic” in data set [25]. Also, the IC50 worked out at 10.1 nM in the data set on IGROV-1 [1]; 270 nM in the data set on IGROV-1 [7]; 16.7 nM in the data set on IGROV-1 [9]; 74.6 nM with IGROV-1 [15]; 27.4 nM in the data set with A2780; 355 nM in data set [18]. Also, the inhibition result in [2] and in data set [3] was “inactive” throughout. Moreover, in [14], the inhibition entry is “Active”.
